Experimental data published in ChEMBL document CHEMBL1152541, “Staurosporine tethered peptide ligands that target cAMP-dependent protein kinase (PKA): optimization and selectivity profiling” (Bioorg Med Chem, 2009).
One block for each compound: values may come before it. *1 amine or outer side, *2 acyl side, *3 side chain or, on linkers, in order; H or OH if unused. Where a SMILES comes first, the peptide text is derived from it. Bridges are numbered along the chain shown (N, C = ends). [ ]: non-standard residue; d: D form. The star is where a group is joined. Staurosporine = CO[C@@H]1[C@H](N(C)*)C[C@H]2O[C@]1(C)n1c3ccccc3c3c4c(c5c6ccccc6n2c5c31)C(=O)NC4; Suc = O=C(CCC(=O)[*:2])[*:1]; Dap = NC[C@H](N)C(=O)O; βAla = NCCC(=O)O

Legend:
[1] = target: RAC-alpha serine/threonine-protein kinase (Homo sapiens) (UniProt P31749); test: Binding affinity to human AKT1 at 500 nM by cell-based competition binding assay relative to control in presence of DTT
Procedure, shortened: (§1)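 Kinase binding profiling ran on a commercial (Ambit) competitive binding screen against a panel of 90 kinases. The screen used reducing conditions with 7.5 mM DTT. To withstand the DTT, the bivalent ligand was tested as its amide isostere, with the disulfide replaced. A staurosporine derivative carrying a 3 β-alanine linker was run as the reference compound.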

[2] = target: Mitogen-activated protein kinase 3 (Homo sapiens) (UniProt P27361); test: Binding affinity to human ERK1 at 200 nM by cell-based competition binding assay relative to control in presence of DTT
Procedure, shortened: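 Commercial (Ambit) competitive kinase-binding panel of 90 kinases measured the binding profile. Run under reducing conditions of 7.5 mM DTT. Binding is expressed relative to control.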

[3] = target: Focal adhesion kinase 1 (Homo sapiens) (UniProt Q05397); test: Binding affinity to human PTK2 at 200 nM by cell-based competition binding assay relative to control in presence of DTT
[4] = target: Mast/stem cell growth factor receptor Kit (Homo sapiens) (UniProt P10721); test: Binding affinity to human KIT at 200 nM by cell-based competition binding assay relative to control in presence of DTT
Procedure, shortened: (§2)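 Competition binding screen (Ambit) across a panel of 90 kinases, scoring test ligand displacement of each kinase's binding relative to control. The screen ran under reducing conditions with 7.5 mM DTT.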

[5] = target: Serine/threonine-protein kinase PAK 2 (Homo sapiens) (UniProt Q13177); test: Binding affinity to human PAK2 at 200 nM by cell-based competition binding assay relative to control in presence of DTT
[6] = target: Cyclin-dependent kinase 2 (Homo sapiens) (UniProt P24941); test: Binding affinity to human CDK2 at 50 nM by cell-based competition binding assay relative to control in presence of DTT; procedure, shortened: as §1
[7] = system: Mast/stem cell growth factor receptor Kit (Homo sapiens), P10721 [D816V]; test: Binding affinity to human KIT D816V mutant at 50 nM by cell-based competition binding assay relative to control in presence of DTT; procedure, shortened: as §2
[8] = target: Phosphatidylinositol 4-phosphate 3-kinase C2 domain-containing subunit beta (Homo sapiens) (UniProt O00750); test: Binding affinity to human PIK3C2beta at 50 nM by cell-based competition binding assay relative to control in presence of DTT
[9] = target: Serine/threonine-protein kinase pim-3 (Homo sapiens) (UniProt Q86V86); test: Binding affinity to human PIM3 at 50 nM by cell-based competition binding assay relative to control in presence of DTT
[10] = target: T1, Tyrosine-protein kinase JAK3 (Homo sapiens) (UniProt P52333); test: Binding affinity to human JAK3 kinase domain 2 at 50 nM by cell-based competition binding assay relative to control in presence of DTT; procedure, shortened: as §2
T1 sequence (whole entry): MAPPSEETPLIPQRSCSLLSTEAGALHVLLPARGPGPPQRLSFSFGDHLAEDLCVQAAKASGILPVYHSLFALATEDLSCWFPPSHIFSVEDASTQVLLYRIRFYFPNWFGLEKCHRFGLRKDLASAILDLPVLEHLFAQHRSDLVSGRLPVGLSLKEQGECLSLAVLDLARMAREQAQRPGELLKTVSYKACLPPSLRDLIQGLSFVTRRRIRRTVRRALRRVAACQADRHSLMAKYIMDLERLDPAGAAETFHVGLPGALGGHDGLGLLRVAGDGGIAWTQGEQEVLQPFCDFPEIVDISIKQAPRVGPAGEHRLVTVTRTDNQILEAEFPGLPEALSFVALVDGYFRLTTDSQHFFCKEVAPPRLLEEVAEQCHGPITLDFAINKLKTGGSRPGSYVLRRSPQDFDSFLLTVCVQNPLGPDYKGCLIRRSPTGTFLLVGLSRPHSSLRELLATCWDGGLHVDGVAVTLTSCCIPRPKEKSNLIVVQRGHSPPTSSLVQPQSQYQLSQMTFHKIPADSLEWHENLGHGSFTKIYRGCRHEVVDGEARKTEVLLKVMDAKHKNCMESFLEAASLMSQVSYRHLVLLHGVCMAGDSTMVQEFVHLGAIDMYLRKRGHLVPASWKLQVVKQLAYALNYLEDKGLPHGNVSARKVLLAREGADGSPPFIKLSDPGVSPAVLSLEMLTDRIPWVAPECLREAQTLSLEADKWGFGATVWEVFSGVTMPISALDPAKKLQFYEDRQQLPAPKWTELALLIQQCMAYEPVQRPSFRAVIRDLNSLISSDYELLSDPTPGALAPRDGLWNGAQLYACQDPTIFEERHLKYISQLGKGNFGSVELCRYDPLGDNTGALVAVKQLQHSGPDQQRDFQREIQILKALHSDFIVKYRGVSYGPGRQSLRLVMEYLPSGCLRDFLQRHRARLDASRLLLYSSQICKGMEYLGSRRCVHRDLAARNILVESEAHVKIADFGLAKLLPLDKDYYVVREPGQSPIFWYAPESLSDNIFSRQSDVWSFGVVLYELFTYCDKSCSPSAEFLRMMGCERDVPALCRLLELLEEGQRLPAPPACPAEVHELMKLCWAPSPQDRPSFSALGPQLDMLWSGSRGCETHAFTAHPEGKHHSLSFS

Mast/stem cell growth factor receptor Kit (Homo sapiens), P10721 [D816V], sequence (P10721 whole entry D816V, the tested form may be a part): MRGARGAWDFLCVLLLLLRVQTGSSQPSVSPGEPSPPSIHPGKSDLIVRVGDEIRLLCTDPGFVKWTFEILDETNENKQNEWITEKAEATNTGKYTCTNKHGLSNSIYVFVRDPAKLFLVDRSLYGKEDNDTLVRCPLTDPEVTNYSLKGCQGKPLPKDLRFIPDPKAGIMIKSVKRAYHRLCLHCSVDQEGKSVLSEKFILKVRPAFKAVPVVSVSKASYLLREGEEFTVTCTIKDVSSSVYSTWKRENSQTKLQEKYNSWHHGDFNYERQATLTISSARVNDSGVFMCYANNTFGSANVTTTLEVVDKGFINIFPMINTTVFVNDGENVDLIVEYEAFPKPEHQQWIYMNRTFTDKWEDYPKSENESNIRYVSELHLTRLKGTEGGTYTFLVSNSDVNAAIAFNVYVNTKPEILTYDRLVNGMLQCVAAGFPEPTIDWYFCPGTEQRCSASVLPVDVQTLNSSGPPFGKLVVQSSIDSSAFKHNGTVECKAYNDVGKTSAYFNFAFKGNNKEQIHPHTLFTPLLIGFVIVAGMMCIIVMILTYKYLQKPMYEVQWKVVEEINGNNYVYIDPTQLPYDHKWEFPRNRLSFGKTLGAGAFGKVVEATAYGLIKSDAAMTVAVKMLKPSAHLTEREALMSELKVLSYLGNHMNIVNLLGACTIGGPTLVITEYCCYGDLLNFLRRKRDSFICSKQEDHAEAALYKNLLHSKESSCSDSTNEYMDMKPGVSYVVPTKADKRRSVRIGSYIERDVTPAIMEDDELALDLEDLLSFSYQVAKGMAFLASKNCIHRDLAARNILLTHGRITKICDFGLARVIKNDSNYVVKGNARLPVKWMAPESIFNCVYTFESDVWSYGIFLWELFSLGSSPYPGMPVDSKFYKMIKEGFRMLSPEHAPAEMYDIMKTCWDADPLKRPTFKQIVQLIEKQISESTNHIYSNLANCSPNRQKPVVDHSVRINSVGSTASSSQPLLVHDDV
RAC-alpha serine/threonine-protein kinase (Homo sapiens), sequence (P31749 whole entry): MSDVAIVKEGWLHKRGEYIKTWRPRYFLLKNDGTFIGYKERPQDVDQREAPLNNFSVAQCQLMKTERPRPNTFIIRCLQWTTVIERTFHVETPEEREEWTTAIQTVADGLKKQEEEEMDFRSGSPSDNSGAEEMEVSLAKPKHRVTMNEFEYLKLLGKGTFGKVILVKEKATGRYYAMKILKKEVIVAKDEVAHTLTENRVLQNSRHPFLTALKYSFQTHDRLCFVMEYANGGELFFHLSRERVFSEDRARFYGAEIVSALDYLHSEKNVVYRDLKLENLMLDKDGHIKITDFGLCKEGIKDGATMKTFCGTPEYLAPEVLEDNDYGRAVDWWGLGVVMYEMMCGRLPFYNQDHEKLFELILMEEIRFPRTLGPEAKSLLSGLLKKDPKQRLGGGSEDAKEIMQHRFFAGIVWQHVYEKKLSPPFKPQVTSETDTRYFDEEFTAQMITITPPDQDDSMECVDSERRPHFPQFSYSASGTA
Mast/stem cell growth factor receptor Kit (Homo sapiens), sequence (P10721 whole entry): as the sequence (P10721 whole entry D816V, the tested form may be a part) above, with V816D counted along it
Focal adhesion kinase 1 (Homo sapiens), sequence (Q05397 2-1052 limits assumed): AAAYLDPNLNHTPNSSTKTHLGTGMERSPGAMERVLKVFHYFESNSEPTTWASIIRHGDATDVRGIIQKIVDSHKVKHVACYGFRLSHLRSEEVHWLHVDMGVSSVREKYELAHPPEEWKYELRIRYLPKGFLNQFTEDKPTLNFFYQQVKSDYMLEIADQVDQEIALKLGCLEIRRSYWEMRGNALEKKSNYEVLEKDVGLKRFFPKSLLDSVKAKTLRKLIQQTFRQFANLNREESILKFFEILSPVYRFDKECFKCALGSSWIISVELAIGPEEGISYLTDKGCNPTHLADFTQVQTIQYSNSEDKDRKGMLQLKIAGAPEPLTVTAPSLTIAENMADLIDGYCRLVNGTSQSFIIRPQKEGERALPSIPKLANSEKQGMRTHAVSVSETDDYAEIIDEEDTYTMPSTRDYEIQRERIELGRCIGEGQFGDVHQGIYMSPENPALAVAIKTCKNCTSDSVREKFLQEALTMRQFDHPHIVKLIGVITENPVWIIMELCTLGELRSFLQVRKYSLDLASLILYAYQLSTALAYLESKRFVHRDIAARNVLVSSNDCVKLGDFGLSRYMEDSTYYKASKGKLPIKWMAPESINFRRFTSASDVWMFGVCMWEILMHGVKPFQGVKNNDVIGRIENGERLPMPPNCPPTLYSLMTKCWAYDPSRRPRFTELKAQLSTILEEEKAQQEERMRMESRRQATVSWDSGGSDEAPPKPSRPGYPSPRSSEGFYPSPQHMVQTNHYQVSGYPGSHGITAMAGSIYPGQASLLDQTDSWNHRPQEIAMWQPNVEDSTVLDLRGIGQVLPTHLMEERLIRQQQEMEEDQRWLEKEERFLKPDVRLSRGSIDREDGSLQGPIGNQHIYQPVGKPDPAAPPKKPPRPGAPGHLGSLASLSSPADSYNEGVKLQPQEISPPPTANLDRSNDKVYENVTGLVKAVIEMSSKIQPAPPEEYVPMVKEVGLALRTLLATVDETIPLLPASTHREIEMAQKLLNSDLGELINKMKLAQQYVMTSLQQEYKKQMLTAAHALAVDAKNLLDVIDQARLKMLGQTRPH
Phosphatidylinositol 4-phosphate 3-kinase C2 domain-containing subunit beta (Homo sapiens), sequence (O00750 whole entry, the tested form may be a part): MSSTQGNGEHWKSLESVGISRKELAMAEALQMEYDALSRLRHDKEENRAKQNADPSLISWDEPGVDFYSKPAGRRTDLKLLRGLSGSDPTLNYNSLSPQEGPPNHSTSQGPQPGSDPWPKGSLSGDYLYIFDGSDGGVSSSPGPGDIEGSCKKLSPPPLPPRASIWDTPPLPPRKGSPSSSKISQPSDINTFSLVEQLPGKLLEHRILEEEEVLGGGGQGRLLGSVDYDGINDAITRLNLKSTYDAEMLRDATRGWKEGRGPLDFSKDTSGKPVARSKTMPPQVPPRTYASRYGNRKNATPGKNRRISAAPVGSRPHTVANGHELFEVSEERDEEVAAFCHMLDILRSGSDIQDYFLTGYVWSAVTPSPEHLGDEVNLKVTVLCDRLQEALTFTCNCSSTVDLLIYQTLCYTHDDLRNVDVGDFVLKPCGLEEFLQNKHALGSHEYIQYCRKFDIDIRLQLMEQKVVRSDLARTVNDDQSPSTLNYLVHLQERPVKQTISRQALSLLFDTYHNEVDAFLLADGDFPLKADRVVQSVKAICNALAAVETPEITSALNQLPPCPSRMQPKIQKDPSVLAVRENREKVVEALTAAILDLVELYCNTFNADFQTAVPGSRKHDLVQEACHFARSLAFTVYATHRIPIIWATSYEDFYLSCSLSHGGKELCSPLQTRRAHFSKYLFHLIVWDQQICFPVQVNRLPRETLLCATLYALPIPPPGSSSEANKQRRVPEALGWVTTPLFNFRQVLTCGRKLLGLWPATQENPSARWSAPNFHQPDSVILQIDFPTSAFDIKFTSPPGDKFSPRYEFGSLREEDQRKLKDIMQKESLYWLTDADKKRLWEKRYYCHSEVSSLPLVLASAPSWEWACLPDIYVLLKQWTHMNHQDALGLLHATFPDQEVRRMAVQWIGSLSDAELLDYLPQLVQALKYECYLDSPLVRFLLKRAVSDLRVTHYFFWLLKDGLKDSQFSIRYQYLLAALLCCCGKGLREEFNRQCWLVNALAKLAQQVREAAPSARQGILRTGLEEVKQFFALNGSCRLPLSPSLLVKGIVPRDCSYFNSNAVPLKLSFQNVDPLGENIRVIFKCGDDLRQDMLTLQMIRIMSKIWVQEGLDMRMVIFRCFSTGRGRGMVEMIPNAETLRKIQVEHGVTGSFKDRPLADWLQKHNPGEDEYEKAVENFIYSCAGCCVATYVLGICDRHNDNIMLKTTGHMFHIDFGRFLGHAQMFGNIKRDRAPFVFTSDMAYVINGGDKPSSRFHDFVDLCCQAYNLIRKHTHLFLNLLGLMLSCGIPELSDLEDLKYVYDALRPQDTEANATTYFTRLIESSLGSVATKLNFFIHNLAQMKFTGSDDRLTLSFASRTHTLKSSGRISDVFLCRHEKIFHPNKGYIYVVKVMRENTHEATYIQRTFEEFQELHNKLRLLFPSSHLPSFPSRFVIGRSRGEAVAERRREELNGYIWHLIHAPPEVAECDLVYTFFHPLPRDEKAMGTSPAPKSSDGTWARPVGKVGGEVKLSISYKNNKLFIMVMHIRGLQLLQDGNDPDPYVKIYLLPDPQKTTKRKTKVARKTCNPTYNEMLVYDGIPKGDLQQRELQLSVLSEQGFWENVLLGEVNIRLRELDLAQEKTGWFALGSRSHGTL
Serine/threonine-protein kinase PAK 2 (Homo sapiens), sequence (Q13177 whole entry): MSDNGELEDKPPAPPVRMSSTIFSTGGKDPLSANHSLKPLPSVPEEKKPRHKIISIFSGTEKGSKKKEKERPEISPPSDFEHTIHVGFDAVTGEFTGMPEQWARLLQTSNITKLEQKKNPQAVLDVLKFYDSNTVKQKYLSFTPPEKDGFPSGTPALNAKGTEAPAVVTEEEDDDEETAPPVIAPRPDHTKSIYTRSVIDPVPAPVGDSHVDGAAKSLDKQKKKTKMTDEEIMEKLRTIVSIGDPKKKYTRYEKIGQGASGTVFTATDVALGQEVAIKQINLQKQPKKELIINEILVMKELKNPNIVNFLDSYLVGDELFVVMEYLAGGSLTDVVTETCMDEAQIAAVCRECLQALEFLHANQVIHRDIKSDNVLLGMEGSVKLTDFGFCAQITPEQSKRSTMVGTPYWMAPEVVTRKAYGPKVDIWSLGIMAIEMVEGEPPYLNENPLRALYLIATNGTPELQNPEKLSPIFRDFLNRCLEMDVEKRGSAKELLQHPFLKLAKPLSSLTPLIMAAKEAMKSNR

Activity [1]: 100%
SMILES: CO[C@@H]1[C@H](N(C)C(=O)CCC(=O)NCCC(=O)NCCC(=O)NCCC(N)=O)C[C@H]2O[C@]1(C)n1c3ccccc3c3c4c(c5c6ccccc6n2c5c31)C(=O)NC4

Activity [2]: 100%
Activity [3]: 91%
Activity [4]: 39%
Activity [5]: 36%
SMILES: CO[C@@H]1[C@H](N(C)C(=O)CCC(=O)NCCC(=O)NCCC(=O)NCCC(=O)NCCC(=O)NCCC(=O)NCCC(=O)NCCC(=O)N[C@H]2CSSC[C@@H](C(=O)NCC(N)=O)NC(=O)CNC(=O)[C@H](Cc3ccccc3)NC(=O)[C@H](C(C)C)NC(=O)[C@H](CCCNC(=N)N)NC(=O)[C@H](Cc3ccccc3)NC(=O)[C@H](C(C)C)NC2=O)C[C@H]2O[C@]1(C)n1c3ccccc3c3c4c(c5c6ccccc6n2c5c31)C(=O)NC4 ({Staurosporine-Suc-βAla-βAla-βAla-βAla-βAla-βAla-βAla}-CVFRVFGCG-NH2; disulfide 1-8)

Activity [6]: 100%
Activity [7]: 6.5%
Activity [8]: 100%
Activity [9]: 66%
Activity [10]: 16%
SMILES: CO[C@@H]1[C@H](N(C)C(=O)CCC(=O)NCCC(=O)NCCC(=O)NCCC(=O)NCCC(=O)NCCC(=O)NCCC(=O)NCCC(=O)N[C@H]2CNC(=O)C[C@@H](C(N)=O)NC(=O)CNC(=O)[C@H](Cc3ccccc3)NC(=O)[C@H](C(C)C)NC(=O)[C@H](CCCNC(=N)N)NC(=O)[C@H](Cc3ccccc3)NC(=O)[C@H](C(C)C)NC2=O)C[C@H]2O[C@]1(C)n1c3ccccc3c3c4c(c5c6ccccc6n2c5c31)C(=O)NC4 ({Staurosporine-Suc-βAla-βAla-βAla-βAla-βAla-βAla-βAla}-[Dap]VFRVFGD-NH2; lactam 1-8)
